Activity calls are given as the source filed them. The calls are words filed in the database; no cut-off is given here.

For series [1], the system named is Trypanosoma cruzi. The experiment in a line: Binding affinity to recombinant Trypanosoma cruzi His/haemaglutinin-tagged BDF3 expressed in Escherichia coli BL21 assessed as compound amplification factor at 75 uM by LC-MS based dynamic combinatorial chemistry analysis. A digest of the protocol:
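A dynamic acylhydrazone library was built from six aldehydes and four acylhydrazides (75 μM each) in 100 mM ammonium acetate, pH 6.5, with 3.75 mM aniline. It reached constant composition by about 10 h and was run with or without 100 μM recombinant TcBDF3. Amplification factor is the LC–MS peak area with template divided by the area without template.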

For series [2], the system named is Trypanosoma cruzi. The experiment in a line: Antitrypanosomal activity against Trypanosoma cruzi Dm28c amastigotes infected in African green monkey Vero cells after 48 hrs by CPRG/Nonidet reagent based beta-galactosidase reporter gene assay. It counts as functional, organism-based. The procedure, abridged:
(§1)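 β-Galactosidase-expressing parasites were exposed to 0–200 μM of compound. Growth inhibition was read from β-galactosidase activity, and IC50 was obtained by nonlinear regression of activity against concentration.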

Series [3] concerns Trypanosoma cruzi. Briefly: Antitrypanosomal activity against Trypanosoma cruzi Dm28c epimastigotes infected in African green monkey Vero cells after 72 hrs by CPRG/Nonidet reagent based beta-galactosidase reporter gene assay. Type of series: functional, organism-based. A digest of the protocol: as §1
The subject of series [4] is Trypanosoma cruzi. Briefly: Antitrypanosomal activity against Trypanosoma cruzi Dm28c trypomastigotes infected in African green monkey Vero cells after 24 hrs by CPRG/Nonidet reagent based beta-galactosidase reporter gene assay. It counts as functional, organism-based. The procedure, abridged: as §1
(In general: A reporter such as luciferase makes a cellular process visible.)

The test system of a further series is Vero. Briefly: Cytotoxicity against African green monkey Vero cells after 72 hrs by MTT assay. Type of series: cell-based. The conditions noted are these: Chlorocebus sabaeus. On the technique in general: Tetrazolium assays rely on reduction of a dye to a coloured formazan, in cell work by metabolically active cells.
The nature of series [5]: (§2) Binding affinity to recombinant Trypanosoma cruzi His/haemaglutinin-tagged BDF3 expressed in Escherichia coli BL21 by fluorescence spectra analysis. A digest of the protocol:
(§3)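 Intrinsic tryptophan (W117) fluorescence spectra were recorded for 10 μM recombinant TcBDF3 in 100 mM ammonium acetate, pH 6.5, alone and with increasing ligand; building blocks were tested at 100 μM. Quenching was analyzed by Stern–Volmer, modified Stern–Volmer and double-logarithmic plots, and Kd came from the double-logarithmic plot.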

For series [6], the system named is Trypanosoma cruzi. Briefly: Binding affinity to recombinant Trypanosoma cruzi His/haemaglutinin-tagged BDF3 Y123A/L130A double mutant expressed in Escherichia coli BL21 by LC-MS based dynamic combinatorial chemistry analysis. The procedure, abridged:
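Dynamic library of six aldehydes and four acylhydrazides (75 μM each) in 100 mM ammonium acetate, pH 6.5, with 3.75 mM aniline, equilibrated about 10 h, with and without 100 μM recombinant protein. Read-out: LC–MS peak areas. Amplification factor = peak area in templated library ÷ peak area in untemplated library.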

Series [7] in a line: Selectivity index, ratio of IC50 for African green monkey Vero cells to IC50 for Trypanosoma cruzi Dm28c amastigotes infected in African green monkey Vero cells. The conditions noted are these: read-out: Ratio IC50. It counts as toxicity. The procedure, abridged:
(§4)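 Selectivity index is the Vero cell toxicity IC50 divided by the IC50 against the relevant extracellular or intracellular parasite form.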

The nature of series [8]: Selectivity index, ratio of IC50 for African green monkey Vero cells to IC50 for Trypanosoma cruzi Dm28c trypomastigotes infected in African green monkey Vero cells. It counts as toxicity. The following applies: read-out: Ratio IC50. The procedure, abridged:
as §4

Series [9] relates to Trypanosoma cruzi. Briefly: Binding affinity to recombinant Trypanosoma cruzi His/haemaglutinin-tagged BDF3 Y123A/L130A double mutant expressed in Escherichia coli BL21 by fluorescence spectra analysis. The procedure, abridged: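 Intrinsic tryptophan fluorescence of 10 μM recombinant protein in 100 mM ammonium acetate, pH 6.5, measured with and without the hydrazone dynamic library. Maximum emission was normalized and compared.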

Series [10] relates to Trypanosoma cruzi. The experiment in a line: Binding affinity to recombinant Trypanosoma cruzi His/haemaglutinin-tagged BDF3 expressed in Escherichia coli BL21 assessed as change in melting temperature at 10 uM by SYPRO orange based thermal shift assay.
Series [11] relates to Trypanosoma cruzi. Briefly: Binding affinity to recombinant Trypanosoma cruzi His/haemaglutinin-tagged BDF3 Y123A/L130A double mutant expressed in Escherichia coli BL21 assessed as change in melting temperature at 10 uM by SYPRO orange based thermal shift assay.
Series [12] in a line: Selectivity index, ratio of IC50 for African green monkey Vero cells to IC50 for Trypanosoma cruzi Dm28c epimastigotes infected in African green monkey Vero cells. The conditions noted are these: read-out: Ratio IC50. It counts as toxicity. The procedure, abridged:
as §4

Series [13] has as its system Trypanosoma cruzi. The experiment in a line: Binding affinity to recombinant Trypanosoma cruzi His/haemaglutinin-tagged BDF3 expressed in Escherichia coli BL21 at 100 uM by fluorescence spectra analysis. A digest of the protocol:
as §3

Series [14] deals with Trypanosoma cruzi. The series is described as §2. The procedure, abridged: as §3
In series [15] the test system is Trypanosoma cruzi. The experiment in a line: Antitrypanosomal activity against Trypanosoma cruzi Dm28c […] infected in African green monkey Vero cells at 25 uM after 48 hrs by CPRG/Nonidet reagent based beta-galactosidase reporter gene assay. It counts as functional, organism-based.
For series [16], the system named is Trypanosoma cruzi. Briefly: Binding affinity to recombinant Trypanosoma cruzi His/haemaglutinin-tagged BDF3 expressed in Escherichia coli BL21 assessed as change in melting temperature by SYPRO orange based thermal shift assay.

As to `O=C(N/N=C/CCC/C=N/NC(=O)c1ccccc1)c1ccccc1`, the fold change (FC) with Trypanosoma cruzi [1] is less than 1.

The IC50 is the concentration that gives 50% inhibition. For the molecule `O=C(Cn1ccnc1[N+](=O)[O-])NCc1ccccc1` [BENZNIDAZOLE], the 50% inhibitory concentration (IC50) in the series with Trypanosoma cruzi [2] came to 3.92 µM; with Trypanosoma cruzi [3], 18.2 µM; in the series on Trypanosoma cruzi [4], 27.1 µM; with Vero, 30.2 µM.

As for `O=C(N/N=C/CCC/C=N/NC(=O)c1ccncc1)c1ccncc1`, the fold change (FC) in the series with Trypanosoma cruzi [1] is less than 1.

`COc1cc(/C=N/NC(=O)c2ccccc2)ccc1O`: in the series with Trypanosoma cruzi [1], the fold change (FC) lay within 1.5 to 2.

Take `O=C(N/N=C/c1ccc(CO)o1)c1ccccc1`: the fold change (FC) with Trypanosoma cruzi [1] is less than 1.

Turning to `O=C(O)c1ccc(/C=N/NC(=O)c2cccs2)cc1`, the fold change (FC) with Trypanosoma cruzi [1] was less than 1.

Consider `O=C(N/N=C/c1ccc(CO)o1)c1cccs1`, for which the fold change (FC) in the series on Trypanosoma cruzi [1] was less than 1.

With `O=C(O)c1ccc(/C=N/NC(=O)c2ccco2)cc1`, in the series on Trypanosoma cruzi [1], the fold change (FC) was less than 1.

As to `COc1cc(/C=N/NC(=O)c2ccccc2)cc(OC)c1OC`, in the series on Trypanosoma cruzi [1], the fold change (FC) was less than 1.

As to `O=C(N/N=C/CCC/C=N/NC(=O)c1ccncc1)c1ccccc1`, in the series on Trypanosoma cruzi [1], the fold change (FC) was less than 1.

In the case of `O=C(N/N=C/CCC/C=N/NC(=O)c1ccco1)c1ccccc1`, the fold change (FC) with Trypanosoma cruzi [1] was less than 1.

In the case of `O=C(N/N=C/[C@H](O)[C@H](O)[C@H](O)[C@@H](O)CO)c1ccccc1`, the fold change (FC) in the series on Trypanosoma cruzi [1] is 1.5 to 2.

Consider `COc1cc(/C=N/NC(=O)c2ccncc2)ccc1O`, for which the fold change (FC) with Trypanosoma cruzi [1] is less than 1.

`COc1cc(/C=N/NC(=O)c2ccncc2)cc(OC)c1OC`: the fold change (FC) with Trypanosoma cruzi [1] is less than 1.

For `O=C(O)c1ccc(/C=N/NC(=O)c2ccncc2)cc1`, the fold change (FC) in the series with Trypanosoma cruzi [1] is less than 1.

`O=C(N/N=C/CCC/C=N/NC(=O)c1cccs1)c1ccco1`: the fold change (FC) in the series with Trypanosoma cruzi [1] is less than 1.

Take `O=C(N/N=C/CCC/C=N/NC(=O)c1ccco1)c1ccco1`: the fold change (FC) in the series with Trypanosoma cruzi [1] is less than 1.

In general, Kd refers to the concentration at which binding is half-saturated. One may read the ΔTm as the shift of the melting midpoint relative to a reference. As to `COc1cc(/C=N/NC(=O)c2cccs2)ccc1O`, the dissociation constant Kd in [5] amounted to 1.7 µM. Besides, the IC50 in the series on Trypanosoma cruzi [2] is 13.1 µM; in the series with Trypanosoma cruzi [3], 23 µM; in the series on Trypanosoma cruzi [4] it was 17.8 µM; in the series with Vero, greater than 200 µM. Also, the result in the series on Trypanosoma cruzi [6] and with Trypanosoma cruzi [9] was inactive. The selectivity ratio is greater than 15 in series [7], greater than 11 in series [8] and greater than 9 in series [12]. The results for the ΔTm in the series with Trypanosoma cruzi [10] and in the series with Trypanosoma cruzi [11] were 3.43 °C and 0.4 °C, respectively. Besides, the fold change (FC) with Trypanosoma cruzi [1] came to 2.4.

For the molecule `O=C(N/N=C/c1ccc(CO)o1)c1ccncc1`, the fold change (FC) in the series on Trypanosoma cruzi [1] is less than 1.

Consider `O=C(N/N=C/[C@H](O)[C@H](O)[C@H](O)[C@@H](O)CO)c1cccs1`, for which the fold change (FC) with Trypanosoma cruzi [1] was less than 1.

Consider `COc1cc(C=O)ccc1O`, for which the result with Trypanosoma cruzi [13] was inactive.

Consider `NNC(=O)c1cccs1`, for which the result in the series on Trypanosoma cruzi [13] was inactive.

Turning to `COc1cc(/C=N/NC(=O)c2cccs2)cc(OC)c1OC`, the result in the series on Trypanosoma cruzi [14], in the series on Trypanosoma cruzi [15] and with Trypanosoma cruzi [16] was Active. In the series with Trypanosoma cruzi [1], the fold change (FC) was 1.2.

Take `O=C(N/N=C/CCC/C=N/NC(=O)c1cccs1)c1cccs1`: the fold change (FC) in the series with Trypanosoma cruzi [1] is 1.5 to 2.

Take `COc1cc(/C=N/NC(=O)c2ccco2)cc(OC)c1OC`: in the series with Trypanosoma cruzi [1], the fold change (FC) is less than 1.

With `O=C(N/N=C/CCC/C=N/NC(=O)c1cccs1)c1ccncc1`, the fold change (FC) in the series with Trypanosoma cruzi [1] is less than 1.

Regarding `COc1cc(/C=N/NC(=O)c2ccco2)ccc1O`, in the series on Trypanosoma cruzi [1], the fold change (FC) lay in the range of 1.5 to 2.

Take `CC1CS(=O)(=O)CCN1/N=C/c1ccc([N+](=O)[O-])o1` (stereo not drawn) [NIFURTIMOX]: the IC50 with Trypanosoma cruzi [2] worked out at 3 µM; with Trypanosoma cruzi [3], 8 µM; with Trypanosoma cruzi [4], 7 µM; in the series with Vero, 115 µM. Also, the results for the selectivity ratio in [7], in series [8] and in series [12] were 38, 16 and 14, respectively.

As for `O=C(N/N=C/[C@H](O)[C@H](O)[C@H](O)[C@@H](O)CO)c1ccncc1`, in the series on Trypanosoma cruzi [1], the fold change (FC) was in the range of 1.5 to 2.

For the molecule `O=C(N/N=C/c1ccc(CO)o1)c1ccco1`, the fold change (FC) in the series with Trypanosoma cruzi [1] was less than 1.

`O=C(O)c1ccc(/C=N/NC(=O)c2ccccc2)cc1`: the fold change (FC) in the series on Trypanosoma cruzi [1] is less than 1.

As for `O=C(N/N=C/CCC/C=N/NC(=O)c1cccs1)c1ccccc1`, the fold change (FC) in the series with Trypanosoma cruzi [1] was less than 1.

On to `O=C(N/N=C/CCC/C=N/NC(=O)c1ccco1)c1ccncc1`, for which the fold change (FC) with Trypanosoma cruzi [1] was less than 1.

As to `O=C(N/N=C/[C@H](O)[C@H](O)[C@H](O)[C@@H](O)CO)c1ccco1`, the fold change (FC) with Trypanosoma cruzi [1] was less than 1.

The values above are taken from ChEMBL document CHEMBL4266005, “Discovery of a Biologically Active Bromodomain Inhibitor by Target-Directed Dynamic Combinatorial Chemistry” (ACS Med Chem Lett, 2018).
